Results on four compounds are retold here after PMC4074512 (European journal of pharmacology, 2014).

Values after ≈ are worked out from the molar mass of the structure shown. Read-outs that look alike come from different tables or passages of the source.

Series [1] in a line: Bidirectional flux of EFdA in Caco-2 cell monolayers. Format: in vitro ADME. Particulars: human, Caco-2, pH 7.4. An outline of the steps: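 Caco-2 cells seeded at 2.0 × 10^5 per polycarbonate insert (1.12 cm2, 0.4 μm) and differentiated 21 days. Monolayers were washed and pre-incubated 20 min at 37°C in HBSS, then TEER was read. Donor (apical or basolateral) held 25, 100 or 400 μM compound in HBSS/25 mM HEPES pH 7.4; 2 h at 37°C with shaking, sampled 0–120 min. HPLC-UV at 260 nm. Papp = (dQ/dt)/(A×C0); efflux ratio = Papp(b-a)/Papp(a-b); n = 3.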

In the next series the target is ABCB1 transporter (PGP1) (Homo sapiens, UniProt P08183). The series is classed as cell-based. To be noted: PGP1 overexpressing MDCKII cells, even at 200 μM.
Series [2] is classed as in vitro ADME, Canine. To be noted: dog, MDCK. An outline of the steps:
(§1)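 MDCKII cells seeded at 2.0 × 10^5 per polycarbonate insert (1.12 cm2, 0.4 μm) and grown 7 days; monolayers used only if TEER > 200 Ωcm2. Flux run in both directions per the Caco-2 protocol: HBSS/25 mM HEPES pH 7.4, 37°C, 2 h, serial sampling. Optional pretreatment: 5 μM EDTA in Ca/Mg-free HBSS, both sides, 5 min at 37°C, then washed. Compound by HPLC-UV, lucifer yellow by fluorescence (485/535 nm); n = 3.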

In another series the test system is MDCKII monolayers. The series is classed as in vitro ADME, Canine. Particulars: MDCKII monolayers; for Efflux ratio after EDTA treatment compared to non-EDTA treatment groups: all test groups; for Papp (a–b) / Papp (b-a): without EDTA treatment. The essentials:
as §1

For series [3] the following is noted: ref Zhang et al., 2013, cited from earlier work.
For series [4] the following is noted: ref Zhang et al., 2013; cited from earlier work.
Series [5] concerns human ectocervical tissues. Particulars: three separate human ectocervical tissues; ref Zhang et al., 2013; cited from earlier work.
A further series deals with Caco-2 monolayers. To be noted: pH from 5.5 to 7.4, ref Zhang et al., 2013; cited from earlier work.
Series [6] relates to MDCKII cells. Put plainly: Calcein-AM uptake assay in MDCKII cells. Format: cell-based, Canine. Particulars: MDCKII cells without PGP1 expression, calcein-AM 1 μM.
The test system of series [7] is MDCKII cells. Put plainly: In vitro cytotoxicity, MTT assay, MDCKII cells. Format: cell-based, Canine. Particulars: 48 h, n = 8, mean ± SD. The essentials:
(§2)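 Parental and PGP1-overexpressing MDCKII cells seeded at 5 × 10^3 per well, incubated 24 h at 37°C/5% CO2, then exposed 48 h to serial concentrations of DMSO-dissolved compound (DMSO ≤1% v/v). MTT (5 mg/ml solution) was added for 4 h at 37°C, formazan dissolved in DMSO, absorbance read at 595 nm; IC50 derived; mean ± SD.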

For series [8], the system named is PGP1 overexpressing MDCKII cells. Put plainly: In vitro cytotoxicity, MTT assay, PGP1 overexpressing MDCKII cells. To be noted: 48 h, n = 8, mean ± SD. The series is classed as cell-based, Canine. An outline of the steps:
as §2

ABCB1 transporter (PGP1), sequence (P08183 whole entry): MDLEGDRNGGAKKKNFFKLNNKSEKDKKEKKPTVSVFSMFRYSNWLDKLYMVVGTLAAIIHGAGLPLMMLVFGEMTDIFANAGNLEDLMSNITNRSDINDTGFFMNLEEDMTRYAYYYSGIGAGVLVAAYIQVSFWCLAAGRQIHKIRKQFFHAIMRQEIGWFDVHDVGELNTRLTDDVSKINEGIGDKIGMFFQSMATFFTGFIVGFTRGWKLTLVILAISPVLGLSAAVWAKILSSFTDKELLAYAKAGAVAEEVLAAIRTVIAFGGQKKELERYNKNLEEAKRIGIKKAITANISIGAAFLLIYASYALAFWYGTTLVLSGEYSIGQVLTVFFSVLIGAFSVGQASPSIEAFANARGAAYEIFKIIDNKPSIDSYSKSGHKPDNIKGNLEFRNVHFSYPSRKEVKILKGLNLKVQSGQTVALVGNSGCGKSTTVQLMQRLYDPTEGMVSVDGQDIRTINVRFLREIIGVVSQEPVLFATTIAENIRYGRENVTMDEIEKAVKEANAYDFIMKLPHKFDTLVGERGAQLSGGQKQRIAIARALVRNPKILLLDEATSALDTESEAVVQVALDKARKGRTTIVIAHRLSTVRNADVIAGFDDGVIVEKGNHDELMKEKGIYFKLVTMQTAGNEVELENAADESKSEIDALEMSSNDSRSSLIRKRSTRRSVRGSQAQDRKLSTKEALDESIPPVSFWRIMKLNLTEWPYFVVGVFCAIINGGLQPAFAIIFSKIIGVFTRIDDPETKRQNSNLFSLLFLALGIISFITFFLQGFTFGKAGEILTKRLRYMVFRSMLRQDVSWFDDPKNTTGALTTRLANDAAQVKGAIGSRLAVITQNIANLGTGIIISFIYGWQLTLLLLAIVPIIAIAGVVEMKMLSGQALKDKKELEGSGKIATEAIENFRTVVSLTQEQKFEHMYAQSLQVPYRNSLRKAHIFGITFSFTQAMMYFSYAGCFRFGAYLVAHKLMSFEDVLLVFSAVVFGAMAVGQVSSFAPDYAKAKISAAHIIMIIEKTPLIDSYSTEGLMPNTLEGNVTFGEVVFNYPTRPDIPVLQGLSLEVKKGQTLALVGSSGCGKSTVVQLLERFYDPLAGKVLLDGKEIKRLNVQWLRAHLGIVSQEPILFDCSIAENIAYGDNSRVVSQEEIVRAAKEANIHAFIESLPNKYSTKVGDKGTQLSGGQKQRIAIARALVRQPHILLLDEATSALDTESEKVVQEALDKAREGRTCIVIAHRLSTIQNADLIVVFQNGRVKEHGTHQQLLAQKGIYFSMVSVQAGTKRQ

On to `C#C[C@]1(CO)O[C@@H](n2cnc3c(N)nc(F)nc32)C[C@@H]1O` [EFdA, 4′-ethynyl-2-fluoro-2′-deoxyadenosine], for which, in series [1], the efflux ratio at 2 h was over 2; the efflux ratio at 2 h, 100 μM stood at 5.7; the efflux ratio at 2 h, 400 μM worked out at 2.5. In addition, at ABCB1 transporter (PGP1), the PGP1 inhibitory effect entry is given as “lack of observed PGP1 inhibitory effect”. Further, in [2], the Papp A→B is under 1 ×10⁻⁶ cm/s and the efflux ratio was about 1. In the series on MDCKII monolayers, the “Efflux ratio after EDTA treatment compared to non-EDTA treatment groups” value was “higher”. Further, the Change in solubility result in series [3] (pH from 6 to 9) is “no obvious change”. In addition, the Solubility in water in series [3] is 1000 µg/mL (≈ 3.41 mM). In addition, the “Log Po/w” value in series [4] is listed as −1.2. The Papp in [5] was under 1 ×10⁻⁶ cm/s. Moreover, the “pH dependence of transport” value in the series with Caco-2 monolayers is “independent of pH”.
For `C=C[C@H]1C[N@@]2CC[C@H]1C[C@@H]2[C@@H](O)c1ccnc2ccc(OC)cc12` [Quinidine], the “PGP1 inhibitory response (calcein fluorescence)” value in the series with MDCKII cells [6] was “no obvious PGP1 inhibitory response”.
With Ivermectin, the IC50 in the series with MDCKII cells [7] turned out to be 20 ± 2.91 µM; in series [8], 12.2 ± 0.87 µM. Moreover, the “PGP1 inhibitory response (calcein fluorescence)” value in the series on MDCKII cells [6] is “no obvious PGP1 inhibitory response”.
As for Lucifer yellow [LY], the “Efflux ratio after EDTA treatment compared to non-EDTA treatment groups” value with MDCKII monolayers is reported as “higher”. Besides, the results for the “Papp (a–b)” value in the series on MDCKII monolayers (25 μM), in the series with MDCKII monolayers (100 μM) and with MDCKII monolayers (400 μM) were 3.76 ± 0.12 × 10^−7cm/s, 1.70 ± 0.06 × 10^−7cm/s and 1.77 ± 0.31 × 10^−7cm/s, respectively. In addition, the entries for the “Papp (b-a)” value with MDCKII monolayers (25 μM), in the series with MDCKII monolayers (100 μM) and in the series with MDCKII monolayers (400 μM) were 4.14 ± 0.40 × 10^−7cm/s, 2.05 ± 0.12 × 10^−7cm/s and 2.07 ± 0.46 × 10^−7cm/s, respectively.

As a reminder, the efflux ratio is a quotient of directional permeabilities that is used to spot active efflux. As a reminder, the Papp A→B is the apparent permeability from the apical to the basolateral side of a cell layer. Broadly, the Papp is the rate of passage across a membrane or cell layer, normalised by area and donor concentration. For orientation: IC50 means the concentration needed to halve the response being measured.
